Measured values reported in paper PMC11393732 (RSC Medicinal Chemistry, 2024).

Tests used:
[1] = Hepatic metabolism S9 fraction incubation, rat
KDM3A [2] = target: T1, KDM3A (Homo sapiens, UniProt Q9Y4C1); test: IHC of HCP-1 xenograft tumors, KDM3A; type: in vivo, mice
T1 sequence (Q9Y4C1 1-1321): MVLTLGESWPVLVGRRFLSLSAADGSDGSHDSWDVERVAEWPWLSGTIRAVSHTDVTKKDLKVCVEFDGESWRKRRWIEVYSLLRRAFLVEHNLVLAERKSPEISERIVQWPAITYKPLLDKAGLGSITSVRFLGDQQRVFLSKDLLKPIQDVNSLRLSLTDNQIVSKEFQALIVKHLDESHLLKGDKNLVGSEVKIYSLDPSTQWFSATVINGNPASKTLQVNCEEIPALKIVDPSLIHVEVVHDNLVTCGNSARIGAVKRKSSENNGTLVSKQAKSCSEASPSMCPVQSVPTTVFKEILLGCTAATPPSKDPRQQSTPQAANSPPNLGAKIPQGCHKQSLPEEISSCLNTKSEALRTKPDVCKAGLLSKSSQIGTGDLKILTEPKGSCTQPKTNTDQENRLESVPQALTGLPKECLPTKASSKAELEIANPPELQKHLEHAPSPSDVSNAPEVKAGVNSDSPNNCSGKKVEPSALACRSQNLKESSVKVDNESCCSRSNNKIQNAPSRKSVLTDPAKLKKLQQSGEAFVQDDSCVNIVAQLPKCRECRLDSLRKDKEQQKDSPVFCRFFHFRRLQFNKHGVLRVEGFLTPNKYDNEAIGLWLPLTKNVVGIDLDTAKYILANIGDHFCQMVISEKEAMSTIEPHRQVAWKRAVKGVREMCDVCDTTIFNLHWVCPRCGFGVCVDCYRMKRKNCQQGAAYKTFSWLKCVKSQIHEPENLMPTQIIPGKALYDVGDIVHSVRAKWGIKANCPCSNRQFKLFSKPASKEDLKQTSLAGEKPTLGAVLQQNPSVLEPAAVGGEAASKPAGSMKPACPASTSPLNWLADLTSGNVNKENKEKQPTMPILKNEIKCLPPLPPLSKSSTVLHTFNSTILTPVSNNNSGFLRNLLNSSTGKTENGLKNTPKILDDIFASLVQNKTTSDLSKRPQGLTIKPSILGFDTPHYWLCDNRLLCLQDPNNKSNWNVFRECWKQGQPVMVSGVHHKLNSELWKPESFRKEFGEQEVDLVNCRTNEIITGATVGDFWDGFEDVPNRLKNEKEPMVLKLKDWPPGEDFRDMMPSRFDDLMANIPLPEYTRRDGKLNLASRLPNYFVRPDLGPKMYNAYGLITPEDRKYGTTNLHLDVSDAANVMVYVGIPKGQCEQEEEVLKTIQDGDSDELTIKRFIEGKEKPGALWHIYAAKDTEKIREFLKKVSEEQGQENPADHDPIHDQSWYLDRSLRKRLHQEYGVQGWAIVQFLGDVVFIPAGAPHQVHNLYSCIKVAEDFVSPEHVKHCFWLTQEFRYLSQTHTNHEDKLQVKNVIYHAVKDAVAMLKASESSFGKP
Outline: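 Tumours came from ALDHHigh HCP-1 xenografts in NSG mice given test compound IP (3, 10 or 35 mg kg−1) for 16 days. Paraffin sections were deparaffinised and rehydrated, then antigen-unmasked. Peroxidase blocked; sections blocked 1 h in 10% goat serum. Primary antibody overnight at 4 °C, biotinylated secondary 30 min at RT, avidin–biotin peroxidase detection, hematoxylin counterstain.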

HCP-1 cells = test: Clonogenic assay HCP-1; type: cell-based, human; conditions: HCP-1, 2 weeks
Outline: (§1)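 Cells kept in DMEM with 10% FBS and 1% pen–strep, seeded at 500 cells/well and dosed with test compound once attached. Medium refreshed every 3 days for 2 weeks. Colonies stained with 0.5% crystal violet and photographed. ED50 obtained by image analysis.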

[3] = test system: KDM4 family proteins (KDM4A, KDM4B and KDM4C); test: Western blot KDM4 family proteins in SW480 cells; type: cell-based, human
Outline: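 Lysates from compound-treated SW480 cells normalised for total protein and resolved by SDS-PAGE. Semi-dry transfer to PVDF, 1 h block in 5% milk. Overnight incubation at 4 °C with anti-KDM4A, -KDM4B or -KDM4C antibody in 1% milk, secondary 1 h at RT, TBST washes, α-tubulin as loading control.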

KDM3B [4] = target: T2, KDM3B (Homo sapiens, UniProt Q7LBC6); test: Western blot KDM3B degradation in HCP-1 cells; type: cell-based
T2 sequence (Q7LBC6 whole entry): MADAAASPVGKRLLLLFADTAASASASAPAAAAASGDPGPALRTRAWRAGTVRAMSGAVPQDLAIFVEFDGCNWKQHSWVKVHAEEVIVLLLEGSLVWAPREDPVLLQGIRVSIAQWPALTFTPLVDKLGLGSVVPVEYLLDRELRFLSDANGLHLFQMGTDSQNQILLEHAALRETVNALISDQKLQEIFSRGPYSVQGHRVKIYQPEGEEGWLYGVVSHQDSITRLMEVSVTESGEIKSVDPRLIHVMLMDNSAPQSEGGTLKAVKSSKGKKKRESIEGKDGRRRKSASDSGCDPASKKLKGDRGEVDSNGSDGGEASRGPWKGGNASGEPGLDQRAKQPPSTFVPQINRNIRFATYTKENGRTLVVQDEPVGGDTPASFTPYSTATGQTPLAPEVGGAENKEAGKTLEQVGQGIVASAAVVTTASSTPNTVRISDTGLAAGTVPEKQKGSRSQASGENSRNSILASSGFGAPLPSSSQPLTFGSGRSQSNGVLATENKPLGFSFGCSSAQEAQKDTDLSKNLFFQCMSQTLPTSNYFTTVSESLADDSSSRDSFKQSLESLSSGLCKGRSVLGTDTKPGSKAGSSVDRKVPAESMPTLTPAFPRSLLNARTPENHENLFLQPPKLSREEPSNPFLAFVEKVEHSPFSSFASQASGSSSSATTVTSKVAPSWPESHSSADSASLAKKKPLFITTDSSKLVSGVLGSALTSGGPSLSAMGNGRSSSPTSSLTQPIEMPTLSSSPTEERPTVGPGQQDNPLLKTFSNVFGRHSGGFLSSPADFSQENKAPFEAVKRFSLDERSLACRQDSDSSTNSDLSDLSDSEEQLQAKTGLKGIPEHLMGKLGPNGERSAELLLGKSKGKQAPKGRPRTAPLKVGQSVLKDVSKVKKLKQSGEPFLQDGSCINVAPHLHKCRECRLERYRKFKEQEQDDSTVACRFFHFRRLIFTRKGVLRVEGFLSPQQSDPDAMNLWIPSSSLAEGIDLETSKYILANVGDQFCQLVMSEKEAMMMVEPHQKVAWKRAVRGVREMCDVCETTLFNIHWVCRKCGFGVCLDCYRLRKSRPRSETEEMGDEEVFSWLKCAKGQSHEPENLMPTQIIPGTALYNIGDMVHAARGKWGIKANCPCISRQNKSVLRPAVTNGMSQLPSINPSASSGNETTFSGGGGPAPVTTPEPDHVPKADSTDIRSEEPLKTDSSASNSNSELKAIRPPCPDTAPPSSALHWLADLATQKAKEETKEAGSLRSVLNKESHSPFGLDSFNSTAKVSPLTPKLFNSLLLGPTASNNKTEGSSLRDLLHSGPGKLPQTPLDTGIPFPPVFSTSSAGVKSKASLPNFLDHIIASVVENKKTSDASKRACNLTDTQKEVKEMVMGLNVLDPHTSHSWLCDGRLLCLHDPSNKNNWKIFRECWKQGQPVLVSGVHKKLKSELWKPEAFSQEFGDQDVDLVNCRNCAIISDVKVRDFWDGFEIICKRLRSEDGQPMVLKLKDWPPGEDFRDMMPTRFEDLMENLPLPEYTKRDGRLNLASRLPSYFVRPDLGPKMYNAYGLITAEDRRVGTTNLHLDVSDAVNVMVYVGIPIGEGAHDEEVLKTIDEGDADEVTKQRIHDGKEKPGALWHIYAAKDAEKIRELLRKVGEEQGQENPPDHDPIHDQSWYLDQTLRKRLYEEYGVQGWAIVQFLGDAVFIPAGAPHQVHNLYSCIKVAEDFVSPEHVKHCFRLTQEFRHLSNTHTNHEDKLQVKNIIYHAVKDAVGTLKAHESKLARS

KDM3A [5] = target: T1, KDM3A; test: Western blot KDM3A degradation in HCP-1 cells; type: cell-based
SW480 cells = test: Clonogenic assay SW480; type: cell-based, human; conditions: SW480, 2 weeks
Outline: as §1

KDM3B [6] = target: T2, KDM3B; test: Western blot KDM3B degradation in SW480 cells; type: cell-based
Outline: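 SW480 cells exposed to test compound for 16 h, then total lysates protein-normalised and run on SDS-PAGE. Semi-dry transfer to PVDF, 1 h block in 5% milk. Primary antibody overnight at 4 °C in 1% milk, secondary 1 h at RT, TBST washes, α-tubulin as loading control. Rescue arms co-treated with MLN4924 (1 μM) or pomalidomide (100 μM). Test compound at 0.1 μM for the KDM3A blot and 1 μM for the KDM3B blot.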

ALDH^high-HCP-1 CSCs = test: Tumor sphere formation assay HCP-1; type: cell-based, human; conditions: 2 weeks
Outline: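 Trypsinised cells passed through a 40 μm strainer and stained with ALDEFLUOR. ALDHHigh cells sorted by FACS, with DEAB-treated cells as gating control. Plated at 1000 cells/well on ultra-low attachment in serum-free MEBM containing 2% B27, 20 ng mL−1 EGF, 10 ng mL−1 FGF, 1 ng mL−1 hydrocortisone, 5 μg mL−1 insulin and 100 μM β-mercaptoethanol. Dosed 1 h after plating; medium renewed at 1 week. Spheres >40 μm counted at 2 weeks for ED50.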

KDM3B [7] = target: T2, KDM3B; test: IHC of HCP-1 xenograft tumors, KDM3B; type: in vivo, mice; conditions: HCP-1 xenograft tumor tissues
[8] = Hepatic metabolism S9 fraction incubation, human
[9] = 0.1 μM, plus glutathione, UDPGA, PAPS, 37 °C

SMILES: O=C1CCC(N2C(=O)c3cccc(NCCOCCOCCOCCOCCNC(=O)c4ccc(O)c5ncccc45)c3C2=O)C(=O)N1 (stereo not shown) [Compound 4, N-(14-((2-(2,6-Dioxopiperidin-3-yl)-1,3-dioxoisoindolin-4-yl)amino)-3,6,9,12-tetraoxatetradecyl)-8-hydroxyquinoline-5-carboxamide]
- CLint Rat (liver, S9) [1, 9]: 34.5 µL/min/mg
- t 1/2 Rat (liver, S9) [1, 9]: 20.1 min
- clearance classification, rat ([1]; CLint classification bands): moderate clearance
- half-life at 0.1 μM ([1]; rat, s9, t 1/2 Rat (liver, S9), 0.1 μM, plus glutathione, UDPGA, PAPS, 37 °C): 20 min
- KDM3A level (IHC) at high dose (KDM3A [2]; 35 mg kg^−1): slight upregulation of KDM3A
- KDM3A degradation in vivo (IHC) (KDM3A [2]; HCP-1 xenograft tumor tissues): confirmed the PROTAC-induced KDM3A and KDM3B degradation in vivo
- colony formation (HCP-1 cells): potently inhibited the colony formation
- effect on KDM4 family proteins [3]: not dramatically affected
- KDM3B degradation (KDM3B [4]): potently induce KDM3A and KDM3B degradation
- KDM3A degradation (KDM3A [5]): potently induce KDM3A and KDM3B degradation
- colony formation (SW480 cells): potently inhibited the colony formation
- Dmax (KDM3B [6]; SW480, read-out: Dmax KDM3B): 88.5%
- KDM3B degradation with MLN4924 co-treatment (KDM3B [6]; SW480, MLN4924 1 μM, compound 4 1 μM): could be restored by MLN4924
- KDM3B degradation with pomalidomide or IOX1 co-treatment (KDM3B [6]; SW480, pomalidomide 100 μM, compound 4 1 μM): could also be suppressed by either pomalidomide or IOX1
- KDM3B degradation (western blot) (KDM3B [6]; SW480 cells, 16 hours): degrades both KDM3A and KDM3B at nanomolar concentrations
- DC50 (KDM3B [6]; read-out: DC50 KDMB, SW480 cells, 16 hours): 0.173 µM
- ED50 HCP-1 (tumor sphere formation) (ALDH^high-HCP-1 CSCs): 0.28 µM
- KDM3B degradation in vivo (IHC) (KDM3B [7]): confirmed the PROTAC-induced KDM3A and KDM3B degradation in vivo
- CLint Human (liver, S9) [8, 9]: 41.6 µL/min/mg
- t 1/2 Human (liver, S9) [8, 9]: 16.7 min
- clearance classification, human ([8]; CLint classification bands): moderate clearance
- half-life at 0.1 μM ([8]; human, s9, t 1/2 Human (liver, S9), 0.1 μM, plus glutathione, UDPGA, PAPS, 37 °C): 16 min
